Laboratory results published in ChEMBL document CHEMBL1153433, “Design and synthesis of 2-amino-4-methylpyridine analogues as inhibitors for inducible nitric oxide synthase and in vivo evaluation of [18F]6-(2-fluoropropyl)-4-methyl-pyridin-2-amine as a potential PET tracer for inducible nitric oxide synthase” (J Med Chem, 2009).

Key:
[1] = biological target: Nitric oxide synthase, inducible (Homo sapiens, UniProt P35228); test: Inhibition of human recombinant iNOS using 1 mM […] and 2 uM L-arginine after 30 mins
Chain of Nitric oxide synthase, inducible (P35228 whole entry): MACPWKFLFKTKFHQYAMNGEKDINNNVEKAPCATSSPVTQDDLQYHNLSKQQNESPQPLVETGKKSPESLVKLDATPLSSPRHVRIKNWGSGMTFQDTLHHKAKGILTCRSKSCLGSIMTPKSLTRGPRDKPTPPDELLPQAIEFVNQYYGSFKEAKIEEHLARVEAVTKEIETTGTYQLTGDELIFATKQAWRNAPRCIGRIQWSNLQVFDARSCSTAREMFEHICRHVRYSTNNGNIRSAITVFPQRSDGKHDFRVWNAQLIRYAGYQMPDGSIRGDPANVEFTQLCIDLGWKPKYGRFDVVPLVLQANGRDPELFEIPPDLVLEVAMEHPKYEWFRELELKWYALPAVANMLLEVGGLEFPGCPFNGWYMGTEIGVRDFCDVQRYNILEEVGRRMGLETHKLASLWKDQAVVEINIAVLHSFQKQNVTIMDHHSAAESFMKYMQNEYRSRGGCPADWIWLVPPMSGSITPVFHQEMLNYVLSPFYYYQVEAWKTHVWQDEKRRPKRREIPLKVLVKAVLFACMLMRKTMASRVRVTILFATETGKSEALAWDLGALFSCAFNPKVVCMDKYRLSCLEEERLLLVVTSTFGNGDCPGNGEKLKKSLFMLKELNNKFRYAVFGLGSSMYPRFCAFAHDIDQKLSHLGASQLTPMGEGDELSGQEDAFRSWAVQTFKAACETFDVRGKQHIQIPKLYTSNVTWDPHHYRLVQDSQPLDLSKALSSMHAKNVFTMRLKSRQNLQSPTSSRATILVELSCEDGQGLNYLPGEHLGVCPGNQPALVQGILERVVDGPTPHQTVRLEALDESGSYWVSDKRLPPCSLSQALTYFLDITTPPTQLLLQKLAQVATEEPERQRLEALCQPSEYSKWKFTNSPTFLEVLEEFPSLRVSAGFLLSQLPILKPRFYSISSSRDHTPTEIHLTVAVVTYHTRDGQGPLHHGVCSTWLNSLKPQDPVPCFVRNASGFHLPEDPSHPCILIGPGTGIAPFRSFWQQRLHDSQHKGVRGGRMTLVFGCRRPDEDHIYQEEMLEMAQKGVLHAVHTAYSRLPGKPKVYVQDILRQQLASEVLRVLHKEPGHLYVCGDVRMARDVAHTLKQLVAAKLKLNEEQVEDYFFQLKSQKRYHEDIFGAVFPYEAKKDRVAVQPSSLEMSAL
How it was run: (§1)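 Recombinant human NOS, scintillation proximity kit. Buffer: 50 mM Tris pH 7.4, 1.0 mM NADPH, 3.8 μM each of FMN, FAD and tetrahydrobiopterin, 2.0 mM DTT, 2.0 μM L-arginine. eNOS and nNOS buffer also had 20 μg/mL calmodulin and 1 mM CaCl2. Started with [3H]arginine, 30 min at room temperature, stopped with yttrium-silicate arginine-binding beads, counted after 2 h settling. IC50 mean ± SD, N ≥ 3.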

Nitric oxide synthase 3 = biological target: T1, Nitric oxide synthase 3 (Homo sapiens, UniProt P29474); test: Inhibition of human recombinant eNOS using 1 mM […] and 2 uM L-arginine after 30 mins; how it was run: as §1
T1 sequence (P29474 whole entry): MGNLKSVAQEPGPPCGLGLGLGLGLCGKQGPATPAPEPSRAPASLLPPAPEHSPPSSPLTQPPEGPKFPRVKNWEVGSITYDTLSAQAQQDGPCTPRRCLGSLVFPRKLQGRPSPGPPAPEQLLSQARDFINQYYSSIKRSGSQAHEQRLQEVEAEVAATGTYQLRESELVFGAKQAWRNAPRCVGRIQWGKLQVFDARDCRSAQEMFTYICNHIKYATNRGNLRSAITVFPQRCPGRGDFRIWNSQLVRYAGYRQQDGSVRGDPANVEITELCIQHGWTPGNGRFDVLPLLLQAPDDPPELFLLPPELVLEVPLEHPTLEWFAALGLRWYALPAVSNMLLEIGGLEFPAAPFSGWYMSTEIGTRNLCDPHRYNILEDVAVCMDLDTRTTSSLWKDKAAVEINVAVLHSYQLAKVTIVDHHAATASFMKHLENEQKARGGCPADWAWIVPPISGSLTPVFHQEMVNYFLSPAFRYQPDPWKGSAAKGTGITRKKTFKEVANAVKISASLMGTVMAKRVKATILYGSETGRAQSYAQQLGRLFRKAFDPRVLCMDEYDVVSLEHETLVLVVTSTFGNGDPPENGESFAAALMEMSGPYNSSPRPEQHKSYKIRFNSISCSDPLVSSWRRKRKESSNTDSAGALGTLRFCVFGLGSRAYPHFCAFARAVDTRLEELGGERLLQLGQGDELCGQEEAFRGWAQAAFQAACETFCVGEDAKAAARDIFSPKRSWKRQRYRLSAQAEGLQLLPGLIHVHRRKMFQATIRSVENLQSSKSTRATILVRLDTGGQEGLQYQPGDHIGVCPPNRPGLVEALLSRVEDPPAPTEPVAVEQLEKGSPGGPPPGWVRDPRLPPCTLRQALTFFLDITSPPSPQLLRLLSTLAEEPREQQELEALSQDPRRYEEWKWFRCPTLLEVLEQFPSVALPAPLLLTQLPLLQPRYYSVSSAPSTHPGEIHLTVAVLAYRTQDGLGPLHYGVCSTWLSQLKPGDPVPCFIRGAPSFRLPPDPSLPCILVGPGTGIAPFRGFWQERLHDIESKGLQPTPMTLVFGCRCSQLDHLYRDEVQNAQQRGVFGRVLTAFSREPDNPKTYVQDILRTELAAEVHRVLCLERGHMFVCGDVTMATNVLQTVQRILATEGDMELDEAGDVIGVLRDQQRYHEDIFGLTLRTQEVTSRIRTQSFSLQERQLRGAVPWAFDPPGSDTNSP

Nitric oxide synthase 1 = Nitric oxide synthase 1 (Homo sapiens, UniProt P29475); test: Inhibition of human recombinant nNOS using 1 mM […] and 2 uM L-arginine after 30 mins; how it was run: as §1
Chain of Nitric oxide synthase 1 (P29475 whole entry): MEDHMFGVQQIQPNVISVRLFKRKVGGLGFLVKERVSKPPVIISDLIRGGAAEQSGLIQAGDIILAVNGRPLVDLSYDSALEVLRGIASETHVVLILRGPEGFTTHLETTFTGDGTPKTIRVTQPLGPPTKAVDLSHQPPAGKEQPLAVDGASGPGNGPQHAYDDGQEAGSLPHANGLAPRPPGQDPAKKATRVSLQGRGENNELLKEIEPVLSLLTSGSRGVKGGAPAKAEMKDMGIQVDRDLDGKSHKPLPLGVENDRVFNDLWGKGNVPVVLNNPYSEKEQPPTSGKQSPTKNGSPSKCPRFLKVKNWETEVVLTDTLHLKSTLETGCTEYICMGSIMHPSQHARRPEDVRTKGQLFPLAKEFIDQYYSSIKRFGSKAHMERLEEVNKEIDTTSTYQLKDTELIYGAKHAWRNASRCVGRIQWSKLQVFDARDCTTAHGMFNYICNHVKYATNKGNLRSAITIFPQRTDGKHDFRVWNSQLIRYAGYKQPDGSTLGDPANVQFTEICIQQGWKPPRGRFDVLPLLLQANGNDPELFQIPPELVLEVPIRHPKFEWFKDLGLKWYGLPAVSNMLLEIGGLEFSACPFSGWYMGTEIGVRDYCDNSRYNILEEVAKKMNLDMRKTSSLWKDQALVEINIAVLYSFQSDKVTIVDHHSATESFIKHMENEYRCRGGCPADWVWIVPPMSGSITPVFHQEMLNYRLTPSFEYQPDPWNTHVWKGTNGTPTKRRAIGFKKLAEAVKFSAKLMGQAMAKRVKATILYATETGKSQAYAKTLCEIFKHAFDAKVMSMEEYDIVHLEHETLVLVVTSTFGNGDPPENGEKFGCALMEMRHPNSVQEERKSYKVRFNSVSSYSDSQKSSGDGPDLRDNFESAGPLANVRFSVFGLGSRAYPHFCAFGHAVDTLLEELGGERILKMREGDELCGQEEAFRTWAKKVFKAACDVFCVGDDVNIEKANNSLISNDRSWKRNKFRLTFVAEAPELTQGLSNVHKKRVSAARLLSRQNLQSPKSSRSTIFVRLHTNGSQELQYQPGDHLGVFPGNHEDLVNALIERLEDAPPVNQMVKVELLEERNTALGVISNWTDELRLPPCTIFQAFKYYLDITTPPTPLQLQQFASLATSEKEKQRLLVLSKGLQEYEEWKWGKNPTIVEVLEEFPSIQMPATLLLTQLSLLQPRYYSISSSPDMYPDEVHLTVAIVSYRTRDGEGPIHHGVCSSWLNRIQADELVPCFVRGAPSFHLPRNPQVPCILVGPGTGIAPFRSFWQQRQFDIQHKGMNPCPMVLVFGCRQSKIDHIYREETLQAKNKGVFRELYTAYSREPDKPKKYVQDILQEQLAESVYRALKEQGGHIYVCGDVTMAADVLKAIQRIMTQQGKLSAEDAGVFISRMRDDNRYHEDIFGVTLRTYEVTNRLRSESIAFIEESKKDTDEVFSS

SMILES | IC50 [1] | IC50 (Nitric oxide synthase 3) | IC50 (Nitric oxide synthase 1)
Cc1cc(N)nc(CCCF)c1 | 57.6 nM | 1430 nM | 514 nM
Cc1cc(N)nc(CC(C)CCF)c1 (stereo not drawn) | 731 nM | – | –
Cc1cc(N)nc(CC(C)F)c1 (stereo not drawn) | 220 nM | 1500 nM | –
Cc1cc(N)nc(CC(C)OCCF)c1 (stereo not drawn) | > 5000 nM | – | –
COCCC(C)Cc1cc(C)cc(N)n1 (stereo not drawn) | > 5000 nM | – | –
CSCCC(C)Cc1cc(C)cc(N)n1 (stereo not drawn) | > 5000 nM | – | –
COC(C)Cc1cc(C)cc(N)n1 (stereo not drawn) | > 5000 nM | – | –
Cc1cc(N)nc(CC(C)O)c1 (stereo not drawn) | 1780 nM | – | –
C/C=C/c1cc(C)cc(N)n1 | 282 nM | – | –
Cc1cc(N)nc(CCCCF)c1 | 170 nM | – | –
